Experimental data gathered from unrelated publications.
Each line is one published result; the experiments were not run side by side. pKi: −log10 of the molar value.
CYP3A4: Cytochrome P450 3A4 (CYP3A4, Homo sapiens, UniProt P08684)

SMILES	target or system	assay	system	setting	measurement	result
COc1cc(O)c2c(c1)C(=O)c1cc(C)cc(O)c1C2=O	CYP3A4	enzyme activity, inhibitor	human, liver microsomes	pH 7.4, testosterone probe	pKi	5.22
Cn1cc(Nc2nc(N)nc(-c3cccc(-n4ccc5cc(C6CC6)cc(F)c5c4=O)c3CO)n2)cn1	–	–	human, plasma	oral, 900 mg, single dose, fasted, suspension	Vd/F	212 L
COc1ccc2c(c1)C[C@H]1[C@@H](OC(=O)c3ccccc3)[C@H](OC(C)=O)C(COC(=O)c3ccccc3)=C[C@H]1O2	RAW264.7	cell growth or viability, MTT	–	15 µM, 24 h	viability	91.9%
CCN1CCN(Cc2ccc(NC(=O)c3ccc(C)c(NC(=O)c4cncc(-c5cccs5)c4)c3)cc2C(F)(F)F)CC1	–	–	mouse, plasma	intraperitoneal, 30 mg/kg, single dose	Cmax	716 ng/mL
COc1ccc2[nH]c([S+]([O-])Cc3ncc(C)c(OC)c3C)nc2c1 (stereo not shown)	CYP3A4	enzyme activity, inhibitor	–	30 µM, 1 h, pH 7.4	inhibition	50 to 60%
NC(=S)NN=Cc1ncccc1N	–	–	human, plasma	oral	Vd/F	223 L
CC(=O)OC[C@@]1(COC(=O)c2ccccc2)O[C@H]1/C=C\COC(=O)c1ccccc1	RAW264.7	cell growth or viability, MTT	–	15 µM, 24 h	viability	99.8%
CNC(=O)n1ccc2cc(Oc3ccnc(NC(=O)c4ccc(C5CCN(CCO)CC5)cc4)c3)c(OCCOC)cc21	–	–	human, plasma	oral, 35 mg, single dose, healthy volunteers	Vd/F	11400 L
COc1ccc2c(c1)C[C@]1(OC)C(=O)/C(=C(O)\C=C\c3ccccc3)C(=O)C[C@]1(OC)O2	RAW264.7	cell growth or viability, MTT	–	15 µM, 24 h	viability	92.8%
CC(=O)O[C@@]12CO[C@@H]1C[C@H](O)[C@@]1(C)C(=O)[C@H](O)C3=C(C)[C@@H](OC(=O)[C@H](O)[C@@H](NC(=O)OC(C)(C)C)c4ccccc4)C[C@@](O)([C@@H](OC(=O)c4ccccc4)[C@H]21)C3(C)C	–	–	male Kunming mouse, lung	oral, 20 mg/kg	Cmax	142 ng/g
